Bioassay records as filed in PubChem BioAssay.
CSC inhib – blocks cancer stem cells. cancer stem cell-like cells viability, luminescence. inhibition, % at 7.5 µM. 300,000 tested, 1.1% active. AID 2717; in the data active = inhibition above about 75%; inconclusive = no clear call, values can overlap the other calls; tested in HMLE shEcad cells
HIF activator – HIF pathway transcriptional activation | AID 1910 | 300,000 tested, 0.32% active | activation, % at 7.5 µM (by protocol) | U2OS HRE-luciferase reporter, luminescence; normalized: DMSO 0%, desferrioxamine 100%;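 active = mean activation of at least 10% of the iron chelator positive control signal, with at least half of replicates also reaching 10%; inconclusive = mean and replicate majority disagree about reaching 10%; inactive = mean and most replicates under 10%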
Calb FLC – affects C. albicans growth with fluconazole; C. albicans CaCi-2 (fluconazole-resistant clinical isolate) + fluconazole, Alamar Blue growth, 48 h; growth inhibition, % (concentration not given with the values); 300,000 tested, 0.57% active; AID 1979;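 active = growth inhibition above about 58% in most replicates, limit read from the data, passing the limit was not always enough; inconclusive = exactly half the replicates above a set limit; inactive = most replicates below a set limit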;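 note: all wells also contain fluconazole at 8 µg/ml as a sub-toxic cotreatment; 0% = median of DMSO wells and 100% = median of geldanamycin control wells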
Beta cell apopt – blocks beta cell apoptosis; INS-1E cytokine-induced death, ATP luminescence, 48 h; percent of positive-control rescue, neutral wells zero; protection from apoptosis, % (no concentration beside the values); 300,000 tested, 0.8% active; AID 435005;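 active = Every replicate reaches about 75%, or at least half do and their mean reaches it too, limit read from the data; inconclusive = At least half of replicates reach the limit but their mean does not; inactive = Under half of replicates reach the limit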;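 note: 0% = cytokine-treated negative control wells and 100% = positive control rescue; higher means more ATP so stronger rescue from cytokine killing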
T cruzi repl – blocks replication of Trypanosoma cruzi; T. cruzi beta-gal in NIH3T3, luminescence, 90 h; inhibition, % (no concentration beside the values); 300,000 tested, 1.4% active;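 active = mean inhibition across valid replicates above about 55%, limit read from the data; inconclusive = mean below that limit but half or more replicates reach it; inactive = mean below it, under half of replicates reach it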;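 note: signal also drops with host cell toxicity which is not excluded here; 0% = plate median of DMSO wells and 100% = zero luminescence signal; higher percent means less beta-gal luminescence so fewer parasites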
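System: Mouse NIH/3T3 fibroblasts infected with β-gal-expressing T. cruzi Tulahuen C4 | Quantity: NIH/3T3 cells, 5,000 per well | Reagent: 5000 reporter trypomastigotes per well | Dosing: Compound pinned at 50 nL/well, DMSO | Schedule: 3 h host attachment, then at least 90 h co-culture | Detection: GalScreen luminescence, 60 min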
PolyA inhibitor – blocks polyadenylation in yeast reporter cells. S. cerevisiae SKY197-pL101 polyadenylation reporter, beta-gal luminescence; efflux-impaired pdr1/pdr3 knockout yeast; score 100 = 6 SD above DMSO. activity score, % at 12 µM. 300,000 tested, 0.02% active;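 active = lowest replicate activity score at least 50, where 100 means six control SD above control mean; inconclusive = lowest score under 50 but half or more replicates reach 50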;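 note: yeast exposed to compound for 9 h at 30 °C; higher score means more reporter readthrough which indicates perturbed polyadenylation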
The depositor's hits bear a star; ? = inconclusive; . = no result given. Compounds with a hit are over-represented: about 3.1% of the library has one in this group of screens.

SMILES	CSC inhib	HIF activator	Calb FLC	Beta cell apopt	T cruzi repl	PolyA inhibitor
CC(C)(C)OC(=O)N1CCCC(C(=O)Nc2ccc(C(=O)N3CCOCC3)cc2)C1 (stereo not drawn)	-10.4	.	.	-0.3	.	.
O=C(N1CCCC1)C(F)(F)Oc1ccc(F)cc1	-8.6	0.5	-19.6	0.7	-4.8	5.6
Cn1cc(CN2CCCC(CO)(Cc3ccccc3)C2)c2ccccc21 (stereo not drawn)	18.8	0.1	-20.1	4.4	66.7*	-8.7
Cc1cc(Nc2ccccc2)c2c([N+](=O)[O-])ccc(C)c2n1	7.9	0.1	-2.2	-5.9	61.0*	-32.0
CCN(Cc1ccncc1)C(=O)c1cc(COc2ccc(OC)cc2Cl)on1	-0.2	3.0	9.3	-0.5	26.2	-8.2
COc1ccc(CN(C)CC(=O)NC2CCCc3ccccc32)cc1OC (stereo not drawn)	0.0	-1.0	-3.2	-7.4	-2.1	-5.9
N#CC1=C(N)N2C(=C(C#N)C1c1ccc(Br)cc1)Nc1ccccc12 (stereo not drawn)	114.1*	0.1	54.8	109.0*	-0.8	13.8
O=C(Cc1ccc([N+](=O)[O-])cc1)N/N=C/c1ccc([N+](=O)[O-])o1	-15.9	0.6	5.8	97.2*	107.2*	3.0
CCCCN(C(=O)Cc1cccc(F)c1)c1c(N)n(CCC)c(=O)[nH]c1=O	-7.2	0.3	5.8	.	7.2	28.3
CC#CC[N+](C)(C)CC(=O)c1ccccc1	-2.5	0.1	4.2	-3.4	-5.1	-4.5
CCOC(=O)c1c(C)[nH]c(C(=O)COC(=O)COc2ccccc2C=O)c1C	1.9	0.2	1.6	-3.6	-3.4	34.1
COCCNC(=O)C(c1cccnc1)N(Cc1ccccc1)C(=O)Cn1nnc2ccccc21 (stereo not drawn)	3.4	2.6	-0.2	-4.5	4.0	5.0
CN1CCN(CCOc2ccc(Cc3ccccc3)cc2)CC1	50.8	0.6	-13.1	0.6	54.8*	15.2
COc1ccccc1-n1cc(CN2CCN(CC=C(C)C)C(CCO)C2)cn1 (stereo not drawn)	5.8	0.3	-5.9	-1.1	3.0	18.4
O=C(NNC(=O)C1C2CCC(C2)C1C(=O)O)c1ccc(Br)o1 (stereo not drawn)	7.0	0.9	99.7*	1.3	-0.8	4.5
Cc1ccc(N=Cc2c(C)[nH]n(-c3nc4ccccc4[nH]3)c2=O)cc1	94.8*	-0.2	1.8	91.9*	-17.6	1.2
COCCNCC(=O)Nc1ccc(OC(F)(F)F)cc1	-8.5	0.2	9.1	-11.2	-10.7	1.4
Oc1ccc2ccccc2c1C1Nc2cccc3cccc(c23)N1	26.9	-0.4	38.3	11.5	7.9	1.4
CCCCCCCOC(=O)C[N+](C)(C)CCOC1CC2CCC1(C)C2(C)C (stereo not drawn)	.	-0.8	107.5*	.	61.8*	15.2
CCSc1nc(-c2ccccc2)nc(C(Cl)Cl)n1	99.8*	-1.0	-33.3	94.3*	0.3	-17.8
O=C1C[C@H](NC(=O)OCc2ccccc2)CO1	.	.	.	-2.2	.	.
O=C(Cn1c2ccccc2c(=O)c2ccccc21)N/N=C/c1ccc(N2CCCC2)c([N+](=O)[O-])c1	112.6*	.	4.2	30.5	-6.2	-2.8
C/C(=N/NC(=O)c1ccc(-c2ccccc2)cc1)c1cc(O)cc(O)c1	95.8*	.	5.4	-0.3	.	.
N#Cc1c(Nc2ccccc2)sc(C(=O)c2ccc(F)cc2)c1N	42.3	-0.2	9.7	90.6*	3.6	-6.0
CC1=C(C#N)C(c2cccnc2)C2=C(CC(c3ccc(Cl)cc3)CC2=O)N1 (stereo not drawn)	-0.6	0.1	8.5	-2.4	60.1*	13.5
SMILES	CSC inhib	HIF activator	Calb FLC	Beta cell apopt	T cruzi repl	PolyA inhibitor
Cc1nc(NC(=O)C23CC4CC(CC(C4)C2)C3)sc1Cc1ccc2c(c1)OCO2	70.6	1.0	17.3	101.5*	65.3*	20.7
COc1ccccc1OCC(=O)/C=C1/N(C)c2ccccc2C1(C)C	9.0	-0.4	11.0	26.5	22.3	-21.2
CC(C)C1C(c2ccccc2)N(C)C(c2ccccc2)CC1(O)c1ccccc1 (stereo not drawn)	130.8*	-0.2	-6.5	44.7	58.0*	-27.5
O=S(=O)(c1ccccc1)N1CCN(Cc2ccc(Cl)cc2)CC1	-2.8	0.6	-2.8	-2.9	10.9	-19.4
COc1ccc2sc(N(CCCN(C)C)C(=O)c3ccc(S(=O)(=O)N4CCCC4)cc3)nc2c1	6.9	0.0	-1.1	.	44.5	-10.0
Oc1ccc(Cl)cc1-c1cc(-c2cccc(Br)c2)n[nH]1	90.3*	1.2	-7.1	18.2	-13.2	-27.4
CC(C)c1ccc(C(=O)NNC(=O)C2C3CCC(C3)C2C(=O)O)cc1 (stereo not drawn)	0.4	2.5	11.7	-8.1	-0.9	17.6
CCOC(=O)c1nc(Nc2cc(C)cc(C)c2)c2ccccc2n1	-4.0	-0.2	5.1	25.8	56.1*	-5.3
CCC(=O)c1ccc(SC(=O)N(C)C)cc1O	-6.9	1.7	1.6	-5.8	-2.9	-5.1
O=C(CN1CCCCC1)Nc1cc(Cl)ccc1Oc1ccccc1	71.8	0.7	-2.8	-4.4	-4.0	-7.5
CSc1ccccc1NC(=S)N/N=C/c1cccn1Cc1cccc(C)c1	3.5	0.7	7.4	5.1	65.4*	17.3
Cc1ccc(N=Nc2ccc(O)c3ncccc23)cc1	99.3*	147.1*	?	101.9*	57.3*	-13.1
O=C(CN1CCCCCCC1)N/N=C/c1ccc([N+](=O)[O-])o1	-1.2	0.7	7.0	8.7	57.8*	-4.1
CCOC(=O)C1=C(N)Oc2ccc3ccccc3c2C1c1cccc(O)c1 (stereo not drawn)	59.1	1.4	2.9	47.1	20.3	-12.6
Cc1ccccc1CN1CCC(CNC(=O)C2CCCN(c3ncnc4c3nc3n4CCCCC3)C2)CC1 (stereo not drawn)	6.1	-0.7	3.3	3.0	46.1	-1.8
N=c1c2c(-c3ccccc3)c(-c3ccccc3)n(Cc3ccco3)c2ncn1CCCO	14.5	0.2	6.1	5.0	64.7*	7.8
COc1ccc(-c2csc(NC(C)c3nc4cc(C(=O)NCCCO)ccc4n3Cc3ccc(C)cc3)n2)cc1 (stereo not drawn)	-6.3	0.3	11.2	-2.5	8.7	-13.2
COc1ccc(N2CCN(C(=O)c3ccccc3N(C)S(=O)(=O)c3ccc(C)cc3)CC2)cc1	.	-0.6	-0.1	-2.6	8.0	21.6
Cn1nnnc1SC1CC(=O)N(c2ccccc2)C1=O (stereo not drawn)	-8.5	-0.8	-22.4	0.6	65.9*	-3.2
COC(=O)CNC(=O)c1ccc(F)cc1	-16.9	-0.4	-4.4	-2.1	-7.3	24.7
CCCCCCCC(=O)N/N=C/c1ccc([N+](=O)[O-])o1	7.2	-0.3	101.3*	-0.2	47.3	-19.9
CCOc1ccccc1N1CCN(CC(O)COC2CCCc3ccccc32)CC1 (stereo not drawn)	-1.2	-0.2	83.3*	3.4	28.0	11.6
